Data as given in ChEMBL document CHEMBL5696442, “Discovery of type II inhibitors of TGFβ-activated kinase 1 (TAK1) and mitogen-activated protein kinase kinase kinase kinase 2 (MAP4K2)” (J Med Chem, 2015).
The source made the active and inactive calls. No cut-off for these calls is given here.

What was measured:
[1] = biological target: Platelet-derived growth factor receptor alpha (Homo sapiens) (UniProt P16234); assay: Inhibition of PDGFRA (unknown origin) at 10 uM by Ambit Kinomescan binding assay relative to control
[2] = biological target: Tyrosine-protein kinase ABL1 (Homo sapiens, UniProt P00519); assay: Inhibition of ABL ACT labeling site in human A-375 cells at 0.05 uM by KiNativ Profiling analysis relative to control; type: cell-based
[3] = biological target: T1, Mitogen-activated protein kinase kinase kinase 7 (Homo sapiens) (UniProt O43318); assay: Inhibition of TAK1 Lys2 labeling site in human A-375 cells at 5 uM by KiNativ Profiling analysis relative to control; type: cell-based
T1 sequence (whole entry): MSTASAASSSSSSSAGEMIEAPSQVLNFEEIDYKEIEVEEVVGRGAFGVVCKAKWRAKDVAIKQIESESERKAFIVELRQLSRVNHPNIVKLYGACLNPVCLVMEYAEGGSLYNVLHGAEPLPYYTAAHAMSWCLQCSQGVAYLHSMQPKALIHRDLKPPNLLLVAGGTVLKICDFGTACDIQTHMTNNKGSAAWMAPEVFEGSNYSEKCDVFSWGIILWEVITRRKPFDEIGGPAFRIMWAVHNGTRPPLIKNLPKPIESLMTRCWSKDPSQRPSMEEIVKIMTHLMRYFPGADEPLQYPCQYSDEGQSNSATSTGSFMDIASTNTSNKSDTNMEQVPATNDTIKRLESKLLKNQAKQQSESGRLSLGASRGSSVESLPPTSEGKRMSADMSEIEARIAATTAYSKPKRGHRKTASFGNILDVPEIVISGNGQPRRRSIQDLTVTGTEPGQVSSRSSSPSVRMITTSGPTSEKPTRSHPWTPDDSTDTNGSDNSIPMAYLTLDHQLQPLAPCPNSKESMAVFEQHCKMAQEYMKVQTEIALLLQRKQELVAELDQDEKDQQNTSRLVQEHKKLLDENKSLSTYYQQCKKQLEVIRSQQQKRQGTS

[4] = biological target: STE20-like serine/threonine-protein kinase (Homo sapiens) (UniProt Q9H2G2); assay: Inhibition of SLK K2 labeling site harbouring IIHRDLKAGNILFTLDGDIK in human Huh-7 cells at 10 uM by KiNativ Profiling analysis relative to control; type: cell-based
[5] = biological target: T2, Phosphatidylinositol 5-phosphate 4-kinase type-2 alpha (Homo sapiens) (UniProt P48426); assay: Inhibition of PIP5K2A LIP labeling site in human Huh-7 cells at 1 uM by KiNativ Profiling analysis relative to control; type: cell-based
T2 sequence (whole entry): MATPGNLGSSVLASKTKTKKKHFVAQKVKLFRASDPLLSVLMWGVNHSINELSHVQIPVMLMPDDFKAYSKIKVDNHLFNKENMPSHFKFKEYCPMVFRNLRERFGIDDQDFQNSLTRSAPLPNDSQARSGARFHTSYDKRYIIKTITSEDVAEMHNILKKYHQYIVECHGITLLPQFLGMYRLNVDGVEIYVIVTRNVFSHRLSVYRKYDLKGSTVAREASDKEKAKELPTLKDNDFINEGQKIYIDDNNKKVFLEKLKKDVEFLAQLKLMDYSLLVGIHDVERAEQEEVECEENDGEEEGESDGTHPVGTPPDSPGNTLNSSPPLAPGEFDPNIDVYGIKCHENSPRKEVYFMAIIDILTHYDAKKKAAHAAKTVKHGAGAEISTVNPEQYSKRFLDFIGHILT

[6] = biological target: Uncharacterized serine/threonine-protein kinase SBK3 (Homo sapiens) (UniProt P0C264); assay: Inhibition of SgK110 (unknown origin) at 10 uM by Ambit Kinomescan binding assay
[7] = biological target: Dual specificity tyrosine-phosphorylation-regulated kinase 2 (Homo sapiens) (UniProt Q92630); assay: Inhibition of DYRK2 (unknown origin) at 1 uM by Ambit Kinomescan binding assay relative to control; values are per cent of control
[8] = biological target: Myosin-IIIa (Homo sapiens) (UniProt Q8NEV4); assay: Inhibition of MYO3A (unknown origin) at 1 uM by Ambit Kinomescan binding assay relative to control
How it was run: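 In vitro ATP-site competition binding assay against a panel of over 420 kinases (KinomeScan), with compound tested at 10 or 1 μM.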

[9] = biological target: SRSF protein kinase 2 (Homo sapiens) (UniProt P78362); assay: Inhibition of SRPK2 (unknown origin) at 1 uM by Ambit Kinomescan binding assay relative to control
[10] = biological target: Ribosomal protein S6 kinase alpha-3 (Homo sapiens) (UniProt P51812); assay: Inhibition of RSK2 domain1 ACT labeling site LTDFGLSKESIDHEK in human Huh-7 cell lysate at 1 uM by KiNativ Profiling analysis relative to control; type: subcellular
[11] = biological target: T3, Serine/threonine-protein kinase TAO3 (Homo sapiens) (UniProt Q9H2K8); assay: Inhibition of TAO3 Lys2 labeling site in human Huh-7 cells at 1 uM by KiNativ Profiling analysis relative to control; type: cell-based
T3 sequence (whole entry): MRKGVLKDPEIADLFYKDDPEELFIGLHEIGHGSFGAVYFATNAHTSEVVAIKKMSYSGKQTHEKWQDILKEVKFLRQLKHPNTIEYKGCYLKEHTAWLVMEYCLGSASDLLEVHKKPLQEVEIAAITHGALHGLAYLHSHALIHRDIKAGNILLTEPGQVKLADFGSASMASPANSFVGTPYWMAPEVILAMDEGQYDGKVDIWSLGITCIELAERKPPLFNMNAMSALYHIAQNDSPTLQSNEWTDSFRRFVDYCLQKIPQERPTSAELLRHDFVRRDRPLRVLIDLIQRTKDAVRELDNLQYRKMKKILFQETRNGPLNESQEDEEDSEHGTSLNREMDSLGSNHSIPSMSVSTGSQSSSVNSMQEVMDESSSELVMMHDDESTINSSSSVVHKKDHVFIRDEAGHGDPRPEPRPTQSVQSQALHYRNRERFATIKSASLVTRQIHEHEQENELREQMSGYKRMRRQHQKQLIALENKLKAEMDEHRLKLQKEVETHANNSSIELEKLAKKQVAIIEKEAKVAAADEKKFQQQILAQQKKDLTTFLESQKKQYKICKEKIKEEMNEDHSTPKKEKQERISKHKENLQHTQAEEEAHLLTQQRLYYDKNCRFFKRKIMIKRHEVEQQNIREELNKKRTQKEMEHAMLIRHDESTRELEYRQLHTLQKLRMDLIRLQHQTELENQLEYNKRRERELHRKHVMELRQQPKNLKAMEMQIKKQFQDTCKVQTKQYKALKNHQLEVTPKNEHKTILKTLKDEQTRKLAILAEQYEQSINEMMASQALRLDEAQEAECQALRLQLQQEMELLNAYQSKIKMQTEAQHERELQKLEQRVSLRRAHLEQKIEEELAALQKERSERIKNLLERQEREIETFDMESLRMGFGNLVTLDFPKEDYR

[12] = biological target: Serine/threonine-protein kinase WNK1 (Homo sapiens) (UniProt Q9H4A3); assay: Inhibition of Wnk1 Lys2 labeling site in human Huh-7 cells at 1 uM by KiNativ Profiling analysis relative to control; type: cell-based
Sequence of Serine/threonine-protein kinase WNK1 (Homo sapiens) (Q9H4A3 whole entry, looked up): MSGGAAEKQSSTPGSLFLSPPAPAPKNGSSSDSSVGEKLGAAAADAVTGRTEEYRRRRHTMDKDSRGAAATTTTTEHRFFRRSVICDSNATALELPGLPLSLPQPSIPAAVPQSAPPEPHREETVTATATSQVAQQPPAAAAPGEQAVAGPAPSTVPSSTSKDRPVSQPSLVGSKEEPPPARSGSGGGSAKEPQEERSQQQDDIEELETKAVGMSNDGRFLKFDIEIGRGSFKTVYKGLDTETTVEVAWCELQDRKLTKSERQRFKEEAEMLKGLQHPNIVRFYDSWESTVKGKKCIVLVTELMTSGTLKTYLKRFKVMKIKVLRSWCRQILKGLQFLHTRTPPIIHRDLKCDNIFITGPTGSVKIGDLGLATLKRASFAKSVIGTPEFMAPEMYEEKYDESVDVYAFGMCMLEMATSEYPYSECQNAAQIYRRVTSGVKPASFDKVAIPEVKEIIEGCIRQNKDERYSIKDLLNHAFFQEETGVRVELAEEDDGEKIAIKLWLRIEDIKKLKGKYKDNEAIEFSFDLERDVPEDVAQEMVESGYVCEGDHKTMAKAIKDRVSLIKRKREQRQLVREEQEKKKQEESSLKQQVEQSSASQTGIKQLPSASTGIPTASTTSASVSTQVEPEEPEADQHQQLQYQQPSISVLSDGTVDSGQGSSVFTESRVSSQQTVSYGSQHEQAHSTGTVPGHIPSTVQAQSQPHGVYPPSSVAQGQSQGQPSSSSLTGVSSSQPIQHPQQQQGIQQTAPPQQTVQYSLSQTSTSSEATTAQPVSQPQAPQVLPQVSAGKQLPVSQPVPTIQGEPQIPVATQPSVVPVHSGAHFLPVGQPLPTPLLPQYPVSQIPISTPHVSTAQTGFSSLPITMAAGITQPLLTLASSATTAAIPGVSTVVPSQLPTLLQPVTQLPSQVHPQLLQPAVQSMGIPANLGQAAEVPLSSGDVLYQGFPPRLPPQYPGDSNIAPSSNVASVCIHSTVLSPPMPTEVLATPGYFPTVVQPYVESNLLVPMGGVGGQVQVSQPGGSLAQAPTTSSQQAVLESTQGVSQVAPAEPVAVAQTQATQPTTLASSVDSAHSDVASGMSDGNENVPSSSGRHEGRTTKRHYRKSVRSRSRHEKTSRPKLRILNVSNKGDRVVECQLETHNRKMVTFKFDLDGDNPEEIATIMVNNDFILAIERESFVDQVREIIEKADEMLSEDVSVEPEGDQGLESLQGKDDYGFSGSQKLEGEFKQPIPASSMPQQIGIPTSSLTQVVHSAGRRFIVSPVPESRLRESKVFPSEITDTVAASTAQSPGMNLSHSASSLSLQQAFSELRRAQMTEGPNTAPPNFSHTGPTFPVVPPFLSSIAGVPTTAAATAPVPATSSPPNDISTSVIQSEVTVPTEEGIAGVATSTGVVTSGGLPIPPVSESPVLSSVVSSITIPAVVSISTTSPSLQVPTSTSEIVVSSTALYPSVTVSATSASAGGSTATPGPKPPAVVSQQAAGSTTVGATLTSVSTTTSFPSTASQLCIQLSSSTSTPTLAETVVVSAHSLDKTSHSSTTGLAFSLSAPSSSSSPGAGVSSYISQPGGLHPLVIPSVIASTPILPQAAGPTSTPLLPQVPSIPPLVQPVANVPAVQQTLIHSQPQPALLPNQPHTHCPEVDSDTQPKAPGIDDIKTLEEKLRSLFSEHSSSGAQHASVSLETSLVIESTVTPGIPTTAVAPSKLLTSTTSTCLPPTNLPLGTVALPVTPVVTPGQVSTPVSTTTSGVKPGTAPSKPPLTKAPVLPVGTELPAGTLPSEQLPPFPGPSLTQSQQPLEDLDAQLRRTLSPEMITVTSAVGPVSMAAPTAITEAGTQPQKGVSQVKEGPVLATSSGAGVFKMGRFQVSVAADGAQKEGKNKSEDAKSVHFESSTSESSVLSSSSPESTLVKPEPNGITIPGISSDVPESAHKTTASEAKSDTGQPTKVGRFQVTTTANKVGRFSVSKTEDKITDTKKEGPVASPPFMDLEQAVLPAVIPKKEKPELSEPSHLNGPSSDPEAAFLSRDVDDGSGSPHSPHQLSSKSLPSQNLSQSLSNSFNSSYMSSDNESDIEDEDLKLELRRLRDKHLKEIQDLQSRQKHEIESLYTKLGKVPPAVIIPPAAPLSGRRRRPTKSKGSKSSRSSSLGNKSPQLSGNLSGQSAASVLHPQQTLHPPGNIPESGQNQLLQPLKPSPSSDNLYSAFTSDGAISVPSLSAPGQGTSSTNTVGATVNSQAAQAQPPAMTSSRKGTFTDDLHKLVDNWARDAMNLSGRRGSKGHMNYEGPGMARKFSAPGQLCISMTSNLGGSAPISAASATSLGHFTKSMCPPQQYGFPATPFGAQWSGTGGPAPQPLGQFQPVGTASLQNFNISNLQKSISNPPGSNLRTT

Sequence of Ribosomal protein S6 kinase alpha-3 (Homo sapiens) (P51812 whole entry, the tested form may be a part): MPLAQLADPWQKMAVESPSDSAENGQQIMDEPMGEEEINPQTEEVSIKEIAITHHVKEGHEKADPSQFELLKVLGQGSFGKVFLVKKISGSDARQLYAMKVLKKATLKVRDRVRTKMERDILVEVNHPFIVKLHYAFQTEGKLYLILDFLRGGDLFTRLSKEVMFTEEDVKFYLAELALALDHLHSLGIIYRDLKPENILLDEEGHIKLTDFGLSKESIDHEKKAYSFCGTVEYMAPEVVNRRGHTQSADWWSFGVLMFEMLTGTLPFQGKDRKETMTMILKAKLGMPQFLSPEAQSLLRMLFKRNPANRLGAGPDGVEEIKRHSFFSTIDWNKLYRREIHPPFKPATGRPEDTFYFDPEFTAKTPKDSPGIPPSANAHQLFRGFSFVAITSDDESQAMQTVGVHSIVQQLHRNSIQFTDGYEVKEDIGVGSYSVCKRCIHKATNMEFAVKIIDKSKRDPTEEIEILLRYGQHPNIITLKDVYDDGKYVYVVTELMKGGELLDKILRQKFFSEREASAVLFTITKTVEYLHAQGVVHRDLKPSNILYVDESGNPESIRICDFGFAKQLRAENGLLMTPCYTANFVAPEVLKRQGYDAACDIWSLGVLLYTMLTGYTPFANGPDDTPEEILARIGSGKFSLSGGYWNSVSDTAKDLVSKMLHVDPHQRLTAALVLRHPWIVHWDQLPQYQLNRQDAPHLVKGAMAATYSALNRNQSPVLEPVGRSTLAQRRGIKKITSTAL
Sequence of Uncharacterized serine/threonine-protein kinase SBK3 (Homo sapiens) (P0C264 whole entry): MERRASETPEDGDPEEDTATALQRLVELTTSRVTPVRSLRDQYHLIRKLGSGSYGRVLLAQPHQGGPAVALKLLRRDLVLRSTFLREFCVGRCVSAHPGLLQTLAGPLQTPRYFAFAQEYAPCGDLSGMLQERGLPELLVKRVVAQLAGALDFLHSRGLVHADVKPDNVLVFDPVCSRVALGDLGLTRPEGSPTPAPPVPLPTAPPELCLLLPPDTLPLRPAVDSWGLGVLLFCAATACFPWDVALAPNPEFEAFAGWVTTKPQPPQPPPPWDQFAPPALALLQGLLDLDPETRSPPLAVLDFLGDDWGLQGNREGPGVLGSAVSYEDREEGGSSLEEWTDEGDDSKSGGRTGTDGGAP
Sequence of Tyrosine-protein kinase ABL1 (P00519 whole entry): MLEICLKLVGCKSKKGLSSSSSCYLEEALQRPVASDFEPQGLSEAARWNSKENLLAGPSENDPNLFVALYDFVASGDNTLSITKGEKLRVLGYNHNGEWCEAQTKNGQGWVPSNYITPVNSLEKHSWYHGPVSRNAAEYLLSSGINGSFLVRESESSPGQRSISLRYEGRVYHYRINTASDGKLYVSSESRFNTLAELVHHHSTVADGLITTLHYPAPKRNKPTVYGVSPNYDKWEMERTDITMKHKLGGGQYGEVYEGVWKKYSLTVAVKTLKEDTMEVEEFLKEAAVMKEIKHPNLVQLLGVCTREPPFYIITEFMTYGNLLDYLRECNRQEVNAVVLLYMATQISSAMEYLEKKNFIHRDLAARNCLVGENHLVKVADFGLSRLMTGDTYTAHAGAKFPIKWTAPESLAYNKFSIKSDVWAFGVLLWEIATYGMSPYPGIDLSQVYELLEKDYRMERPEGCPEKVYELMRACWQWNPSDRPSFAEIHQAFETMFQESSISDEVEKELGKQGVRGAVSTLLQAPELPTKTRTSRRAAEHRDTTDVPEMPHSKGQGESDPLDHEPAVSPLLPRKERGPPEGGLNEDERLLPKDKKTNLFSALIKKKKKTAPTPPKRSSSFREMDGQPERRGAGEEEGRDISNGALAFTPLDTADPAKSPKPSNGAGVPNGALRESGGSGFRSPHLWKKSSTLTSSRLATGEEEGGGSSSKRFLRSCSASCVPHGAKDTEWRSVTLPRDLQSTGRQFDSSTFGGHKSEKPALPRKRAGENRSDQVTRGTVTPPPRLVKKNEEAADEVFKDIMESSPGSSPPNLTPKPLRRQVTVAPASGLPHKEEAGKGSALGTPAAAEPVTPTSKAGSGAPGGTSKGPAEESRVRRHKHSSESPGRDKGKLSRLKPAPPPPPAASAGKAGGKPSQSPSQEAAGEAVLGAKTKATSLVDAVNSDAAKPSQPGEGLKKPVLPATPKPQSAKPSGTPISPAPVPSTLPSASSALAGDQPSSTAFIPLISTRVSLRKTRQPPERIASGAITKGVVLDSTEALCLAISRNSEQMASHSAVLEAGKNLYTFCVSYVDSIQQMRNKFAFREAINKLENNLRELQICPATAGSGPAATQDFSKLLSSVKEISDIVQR

For `CCN1CCN(Cc2ccc(NC(=O)c3ccc(C)c(Oc4ccnc5[nH]ccc45)c3)cc2C(F)(F)F)CC1`, the inhibition [1] was 0.6%, the inhibition [2] was 88.5% and the inhibition [3] was > 95%. The inhibition [4] was 15.7%, the inhibition [5] was -0.3% and the inhibition [6] was “inactive”.
Molecule `CCN1CCN(Cc2ccc(NC(=O)c3ccc(C)c(/C=C/c4cnc5[nH]ccc5c4OC)c3)cc2C(F)(F)F)CC1` has a residual activity [7] of 68%, an inhibition [8] of 84% and an inhibition [9] of 76%.
`CNc1cc(Oc2cc(C(=O)Nc3cc(N4CCN(C)CC4)cc(C(F)(F)F)c3)ccc2C)ncn1` gave an inhibition [10] of -5%, an inhibition [11] of 0.4% and an inhibition [12] of 15.3%.
